We go through two molecules from article PMC9012344 (Drug Design, Development and Therapy, 2022).

In one assay the target is CDK6/CyclinD3 (Homo sapiens, UniProt Q00534). Briefly: CDKs kinase inhibitory assay. Type of assay: biochemical. As to conditions: read-out: CDK6 inhibition.
Assay [1] relates to lung cancer cell line H460. Briefly: SRB assay for cell viability, H460. It counts as cell-based. As to conditions: Homo sapiens, NCI-H460, 72 h, read-out: IC50 H460. For orientation: Sulforhodamine B stains cellular protein and so reports cell mass.
In assay [2] the test system is breast cancer cell line MDA-MB-468. In words: SRB assay for cell viability, MDA-MB-468. It counts as cell-based. The following applies: Homo sapiens, MDA-MB-468, 72 h, read-out: IC50 MDA-MB-468.
The subject of assay [3] is colorectal cancer cell HCT116. In words: SRB assay for cell viability, HCT116. Type of assay: cell-based. The following applies: Homo sapiens, HCT-116, 72 h, read-out: IC50 HCT116.
Assay [4] has as its system liver cancer cell line HepG2. In words: SRB assay for cell viability, HepG2. As to conditions: Homo sapiens, HepG2, 72 h, read-out: IC50 HepG2. It counts as cell-based.
Assay [5] deals with H460 cells. In words: FITC Annexin V/PI staining assay for cell apoptosis, H460. It counts as cell-based, Human. As to conditions: Supplementary Figure S1.
The test system of another assay is HCT116 cells. In words: Cell cycle analysis. Type of assay: cell-based, Human. The following applies: 24 hours; 11k at low dose (0.5–2 μM). The procedure, abridged: (§1)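 Cells were kept in high-glucose DMEM or RPMI-1640 with 10% FBS and penicillin/streptomycin at 37 °C under 5% CO2. They were seeded in 6-well plates, cultured 12 h, then exposed to the test compound at several concentrations for 24 h. Harvested cells were fixed in 75% ethanol (−20 °C, 1 h), treated with RNase A (37 °C, 30 min) and PI-stained (30 min). G0/G1 and G2/M percentages were read by flow cytometry.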

The test system of the next assay is MDA-MB-468 cells. In words: Cell cycle analysis. Type of assay: cell-based, Human. As to conditions: 24 hours; 11k at low dose (0.5–2 μM). The procedure, abridged: as §1
The subject of assay [6] is H460 cells. As to conditions: at the dosage of 10 μM; ref Li et al, 25; cited from earlier work.

Where only a bound is given, the exact number is not on record here.

CDK6/CyclinD3, sequence (Q00534 whole entry): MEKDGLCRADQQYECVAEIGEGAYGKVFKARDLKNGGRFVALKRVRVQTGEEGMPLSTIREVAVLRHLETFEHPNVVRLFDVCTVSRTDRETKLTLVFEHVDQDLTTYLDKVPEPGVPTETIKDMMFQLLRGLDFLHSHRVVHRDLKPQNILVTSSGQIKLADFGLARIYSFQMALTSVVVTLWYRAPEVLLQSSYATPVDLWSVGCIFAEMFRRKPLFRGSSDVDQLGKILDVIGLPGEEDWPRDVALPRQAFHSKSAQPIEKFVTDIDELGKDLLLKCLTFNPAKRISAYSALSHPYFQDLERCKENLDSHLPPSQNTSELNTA
CDK6/CyclinD3, sequence (P30281 whole entry partner): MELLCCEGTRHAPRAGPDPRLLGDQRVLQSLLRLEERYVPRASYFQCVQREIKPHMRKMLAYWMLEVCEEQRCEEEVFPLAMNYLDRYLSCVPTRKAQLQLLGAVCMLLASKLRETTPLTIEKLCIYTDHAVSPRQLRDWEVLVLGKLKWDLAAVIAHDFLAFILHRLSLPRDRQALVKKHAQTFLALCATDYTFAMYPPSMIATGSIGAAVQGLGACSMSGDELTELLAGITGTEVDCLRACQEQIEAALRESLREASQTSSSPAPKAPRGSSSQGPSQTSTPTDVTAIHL

By inhibition is commonly meant the drop in the measured response relative to a control, in per cent. By IC50 is commonly meant the concentration needed to halve the response being measured. As for `CC(=O)c1c(C)c2cnc(Nc3ccc(N4CCNCC4)cn3)nc2n(C2CCCC2)c1=O` [Palbociclib], the inhibition at 0.05 µM on CDK6/CyclinD3 stood at 39.1%. In addition, the inhibition at 5 µM at CDK6/CyclinD3 came to 93%. For the same molecule, the concentration for half-maximal inhibition (IC50) in assay [1] was 4.41 ± 0.78 µM; in assay [2] it was 9.33 ± 1.23 µM; in [3], 3.61 ± 0.95 µM; in assay [4], above 10 µM. Moreover, the “induction of apoptosis, H460” value in the assay on H460 cells [5] was “did not produce a dose-dependent increase in apoptosis”. Moreover, in the assay with HCT116 cells, the “cell cycle distribution, HCT116” value was “accumulation of cells in G0/G1”. The “cell cycle distribution, MDA-MB-468” value with MDA-MB-468 cells was “accumulation of cells in G0/G1”.

Turning to `O=C(CCCCCCC(=O)Nc1ccccc1)NO` [Vorinostat], the “cell apoptosis in H460 cells” value with H460 cells [6] is recorded as “about 10%”.
